Measured values gathered from unrelated publications.
Lines come from different studies, so protocols differ.
folP: Dihydropteroate synthase (folP, Bacteria, UniProt P0AC13)
NR4A1: Nuclear receptor subfamily 4immunitygroup A member 1 (NR4A1, Homo sapiens, UniProt P22736)
KEAP1: Kelch-like ECH-associated protein 1 (KEAP1, Homo sapiens, UniProt Q14145)

NC(=O)c1ncn([C@@H]2O[C@H](CO)[C@@H](O)[C@H]2O)n1
Kd (5'-AMP-activated protein kinase catalytic subunit alpha-1 (PRKAA1, Homo sapiens, UniProt Q13131); binding, SPR): 6.75 µM

CC(=O)OCc1nn(C)c2nc(N)[nH]c(=O)c2c1=O
Kd (folP; binding, SPR): 0.0148 µM

CCCCCCCCC(=O)c1cc(O)c(O)c(O)c1
Kd (NR4A1; binding, ITC): 3.7 µM

OC[C@H]1OC(O)[C@H](O)[C@@H](O)[C@@H]1O (some centres unmarked)
Kd (ATP-dependent RNA helicase DDX18 (Homo sapiens, UniProt Q9NVP1); binding, MST): 77.2 µM

COc1cccc2c(Nc3ccc4[nH]c(C(=O)N/N=C/c5ccc(SC)cc5)cc4c3)cc(C)nc12
Kd (NR4A1; binding, ITC): 2.3 µM

COc1cccc2c1C(=O)c1c(O)c3c(c(O)c1C2=O)C[C@@](O)(C(=O)CO)C[C@@H]3O[C@H]1C[C@H](N)[C@H](O)[C@H](C)O1
IC50 (Solute carrier organic anion transporter family member 1B3 (SLCO1B3, Homo sapiens, UniProt Q9NPD5); transporter uptake, inhibitor, radiometric; 2 min): 7.7 µM

N=C(N)NCCCC(=O)O
Kd (Alkaline phosphatase, tissue-nonspecific isozyme (ALPL, Homo sapiens, UniProt P05186); binding, ITC): 2 µM

CN(Cc1cnc2nc(N)nc(N)c2n1)c1ccc(C(=O)N[C@@H](CCC(=O)O)C(=O)O)cc1
IC50 (Solute carrier organic anion transporter family member 1B3 (SLCO1B3, Homo sapiens, UniProt Q9NPD5, M233I); transporter uptake, inhibitor, radiometric; 2 min): > 100 µM

CCOC(=O)C(C)c1n[nH]c2nc(N)[nH]c(=O)c2c1=O (centres unmarked)
Kd (folP; binding, SPR): 0.199 µM

O=C(O)/C=C/c1ccc(O)c(O)c1
Kd (KEAP1; binding, SPR): 4.9 µM

C=CS(=O)(=O)c1ccc(Nc2nc(OCC3CCCCC3)c3nc[nH]c3n2)cc1
Kd (KEAP1; binding, SPR): 0.2 µM
